Kd data for 5 compounds are collected here from PMC3027307 (Biochemistry, 2010).

The target in this assay is P450-SS9 (cytochrome P450 from Photobacterium profundum strain SS9) (Photobacterium profundum, UniProt Q6LGK6). The assay is described as follows: absorbance. The format is binding. In outline:
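Enzyme at 0.8-1.8 μM was titrated with fatty acids or derivatives, added from 30-140 mM acetone stocks, at 25 °C with stirring in 0.1 M Na-Hepes pH 7.4 with 0.5 mM EDTA. Absorbance spectra were PCA/SVD-resolved into high-spin, low-spin and P420 standards. Kd came from a tight-binding (square-root) equation fit.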

For `CCCCC/C=C\C/C=C\C/C=C\C/C=C\CCCC(=O)O` [arachidonic acid], the Kd (usually the free concentration of one partner at which half of the binding sites on the other are occupied at equilibrium, for simple one-to-one binding) amounted to 19.2 ± 4.2 µM.

Take `CCCCCCCC/C=C\CCCCCCCC(=O)NCC(=O)O` [oleoyl glycine]: the Kd was found to be 49.5 ± 30 µM.

`CCCCC/C=C\C/C=C\C/C=C\C/C=C\CCCC(=O)NCC(=O)O` [arachidonoyl glycine] had a Kd of 16.7 ± 0.1 µM.

On to `CCCCCCCCCCCCCCCC(=O)O` [palmitic acid], for which binding was characterised by a dissociation constant (Kd) of 24.3 ± 8.2 µM.

Turning to `CCCCCCCCCCCCCC(=O)O` [myristic acid], the dissociation constant (Kd) worked out at 0.97 ± 0.42 µM.
